Consider 9 compounds from ChEMBL document CHEMBL1125449, “Substitution on the Phe3 aromatic ring in cyclic delta opioid receptor-selective dermorphin/deltorphin tetrapeptide analogues: electronic and lipophilic requirements for receptor affinity” (J Med Chem, 1992).

The target of assay [1] is T1, Kappa-type opioid receptor (Cavia porcellus, UniProt P41144). The assay can be described thus: Compound was tested for the inhibition of [3H]- (U69,593) binding to Opioid receptor kappa 1 in guinea pig brain homogenates. Format: tissue-based.
Assay [2] has as its target Opioid receptors; mu & delta (Homo sapiens) (UniProt P41143+P35372). As to the kind of experiment: Ratio of binding affinity towards mu receptor to delta receptor. It is filed as protein assay.
Assay [3] has as its target T2, Mu-type opioid receptor (Cavia porcellus, UniProt P97266). The assay can be described thus: Compound was tested for the inhibition of [3H]- [D-Ala2, N-MePhe4, Gly5-ol]-enkephalin (DAMGO) binding to Opioid receptor mu 1 in guinea pig brain homogenates. It is filed as tissue-based.
The target in assay [4] is T2, Mu-type opioid receptor. As to the kind of experiment: Compound was tested for the inhibition of [3H]- [D-Ala2, N-MePhe4, Gly5-ol]-enkephalin (DAMGO) binding to opioid receptor mu in guinea pig brain homogenates. Format: tissue-based. In a few lines: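 Guinea pig brain membranes (washed, preincubated 37 °C 30 min to remove endogenous opioids) in 50 mM Tris pH 7.4. Test compound preincubated with membranes 15 min at 25 °C, then 0.6 nM [3H]DAMGO added and incubated 75 min at 25 °C. Nonspecific binding defined with 5 μM DAMGO. Filtration, scintillation counting. 12 concentrations, triplicate. IC50 by regression; Ki from saturation-derived KD.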

Assay [5] concerns the target Mu-type opioid receptor (Cavia porcellus) (UniProt P97266). As to the kind of experiment: Ratio of binding affinity towards opioid receptor mu to opioid receptor delta.
Assay [6] addresses T1, Kappa-type opioid receptor. As to the kind of experiment: Compound was tested for the inhibition of [3H]- (U69,593) binding to opioid receptor kappa in guinea pig brain homogenates. It is filed as tissue-based. Put shortly:
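Guinea pig brain membranes (washed, preincubated 37 °C 30 min to remove endogenous opioids) in 50 mM Tris pH 7.4. Test compound preincubated with membranes 15 min at 25 °C, then 0.9 nM [3H]U69,593 added and incubated 90 min at 25 °C. Nonspecific binding defined with 10 μM U69,593. Filtration, scintillation counting. 12 concentrations, triplicate. IC50 by regression; Ki from saturation-derived KD.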

Structures are written as SMILES. pKi: −log10 of the molar value. Positions of bridges follow the written chain, without caps; N, C: chain ends. Non-standard residues stand in square brackets, D forms with d. Residues, ends and D or L forms follow the SMILES beside them. Phe(4-NO2) = N[C@@H](Cc1ccc([N+](=O)[O-])cc1)C(=O)O; Phe(4-tBu) = CC(C)(C)c1ccc(C[C@H](N)C(=O)O)cc1; Phe(4-Cl) = N[C@@H](Cc1ccc(Cl)cc1)C(=O)O; Phe(3-F) = N[C@@H](Cc1cccc(F)c1)C(=O)O; Phe(4-F) = N[C@@H](Cc1ccc(F)cc1)C(=O)O; Phe(4-Me) = Cc1ccc(C[C@H](N)C(=O)O)cc1; Phe(2-F) = N[C@@H](Cc1ccccc1F)C(=O)O; mTyr = N[C@@H](Cc1cccc(O)c1)C(=O)O; Pen = CC(C)(S)[C@H](N)C(=O)O

Usually pKi stands for −log10 of the Ki, conventionally taken in molar units. Read a low pKi as a large Ki.

Opioid receptors; mu & delta (Homo sapiens), sequence (P35372 whole entry, looked up): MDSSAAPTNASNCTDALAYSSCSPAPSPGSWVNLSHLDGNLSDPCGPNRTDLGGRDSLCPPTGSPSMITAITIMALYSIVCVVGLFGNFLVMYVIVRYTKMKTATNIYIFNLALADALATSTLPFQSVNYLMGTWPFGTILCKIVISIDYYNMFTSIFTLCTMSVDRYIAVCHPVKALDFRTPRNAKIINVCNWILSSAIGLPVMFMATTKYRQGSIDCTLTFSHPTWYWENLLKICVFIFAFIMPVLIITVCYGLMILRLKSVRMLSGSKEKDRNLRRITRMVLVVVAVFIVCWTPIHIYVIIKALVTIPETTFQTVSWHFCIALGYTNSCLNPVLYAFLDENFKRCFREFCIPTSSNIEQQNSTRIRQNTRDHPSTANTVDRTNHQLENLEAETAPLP
Opioid receptors; mu & delta (Homo sapiens), sequence (P41143 whole entry, looked up): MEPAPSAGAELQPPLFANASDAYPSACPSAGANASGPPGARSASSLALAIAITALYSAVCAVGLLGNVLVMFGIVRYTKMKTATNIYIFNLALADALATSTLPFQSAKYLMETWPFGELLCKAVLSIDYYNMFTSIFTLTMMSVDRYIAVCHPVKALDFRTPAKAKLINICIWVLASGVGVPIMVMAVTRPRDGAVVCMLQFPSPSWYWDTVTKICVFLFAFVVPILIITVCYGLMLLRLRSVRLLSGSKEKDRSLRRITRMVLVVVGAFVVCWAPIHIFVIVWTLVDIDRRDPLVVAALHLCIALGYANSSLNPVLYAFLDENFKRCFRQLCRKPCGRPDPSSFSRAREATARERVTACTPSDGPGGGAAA
Mu-type opioid receptor (Cavia porcellus), sequence (P97266 whole entry): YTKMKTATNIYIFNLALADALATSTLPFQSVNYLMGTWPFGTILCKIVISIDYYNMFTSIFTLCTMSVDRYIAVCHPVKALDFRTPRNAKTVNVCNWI
T2 sequence (P97266 whole entry): as above
T1 sequence (P41144 whole entry): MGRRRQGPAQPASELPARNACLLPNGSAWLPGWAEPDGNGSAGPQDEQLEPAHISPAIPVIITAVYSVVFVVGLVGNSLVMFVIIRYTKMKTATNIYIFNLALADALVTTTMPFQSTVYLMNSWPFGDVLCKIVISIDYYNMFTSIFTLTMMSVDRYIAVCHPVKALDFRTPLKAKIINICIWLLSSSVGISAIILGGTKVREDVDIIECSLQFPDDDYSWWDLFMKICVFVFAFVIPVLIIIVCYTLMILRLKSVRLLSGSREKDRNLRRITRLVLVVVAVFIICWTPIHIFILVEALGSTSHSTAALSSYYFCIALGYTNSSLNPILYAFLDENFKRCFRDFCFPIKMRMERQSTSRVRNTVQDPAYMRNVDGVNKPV

On to `CC1(C)SSC[C@H](NC(=O)[C@@H](N)Cc2ccc(O)cc2)C(=O)N[C@@H](Cc2ccc(O)cc2)C(=O)N[C@@H]1C(=O)O` (H-YCY[Pen]-OH; disulfide 2-4), for which the pKi in assay [1] is below 5.00; at Mu-type opioid receptor [3] it was 5.46. For the same compound, in assay [2], the Ratio is 135.

For `CC1(C)SSC[C@H](NC(=O)[C@@H](N)Cc2ccc(O)cc2)C(=O)N[C@@H](Cc2ccccc2F)C(=O)N[C@@H]1C(=O)O` (H-YC[Phe(2-F)][Pen]-OH; disulfide 2-4), the values for the pKi (on Mu-type opioid receptor [4]; in assay [6]) were 7.04 and below 5.00, respectively. For the same compound, the Ratio in assay [5] was 28.1.

Turning to `CC1(C)SSC[C@H](NC(=O)[C@@H](N)Cc2ccc(O)cc2)C(=O)N[C@@H](Cc2cccc(F)c2)C(=O)N[C@@H]1C(=O)O` (H-YC[Phe(3-F)][Pen]-OH; disulfide 2-4), the pKi on Mu-type opioid receptor [4] is 7.26; in assay [6], below 5.00. The Ratio in assay [5] is 19.2.

Take `CC1(C)SSC[C@H](NC(=O)[C@@H](N)Cc2ccc(O)cc2)C(=O)N[C@@H](Cc2ccc(Cl)cc2)C(=O)N[C@@H]1C(=O)O` (H-YC[Phe(4-Cl)][Pen]-OH; disulfide 2-4): the pKi on Mu-type opioid receptor [4] is 6.49; in assay [6], 5.00. Moreover, the Ratio in assay [5] was determined as 334.

For `CC1(C)SSC[C@H](NC(=O)[C@@H](N)Cc2ccc(O)cc2)C(=O)N[C@@H](Cc2ccc(F)cc2)C(=O)N[C@@H]1C(=O)O` (H-YC[Phe(4-F)][Pen]-OH; disulfide 2-4), the pKi in assay [1] was below 5.00; on Mu-type opioid receptor [3], 6.79. In assay [2], the Ratio was found to be 146.

As to `Cc1ccc(C[C@@H]2NC(=O)[C@@H](NC(=O)[C@@H](N)Cc3ccc(O)cc3)CSSC(C)(C)[C@@H](C(=O)O)NC2=O)cc1` (H-YC[Phe(4-Me)][Pen]-OH; disulfide 2-4), the results for the pKi (on Mu-type opioid receptor [4]; in assay [6]) were 5.76 and below 5.00, respectively. Besides, in assay [5], the Ratio is 325.

For `CC1(C)SSC[C@H](NC(=O)[C@@H](N)Cc2ccc(O)cc2)C(=O)N[C@@H](Cc2ccc([N+](=O)[O-])cc2)C(=O)N[C@@H]1C(=O)O` (H-YC[Phe(4-NO2)][Pen]-OH; disulfide 2-4), the figures for the pKi (in assay [1]; on Mu-type opioid receptor [3]) were below 5.00 and 6.86, respectively. In assay [2], the Ratio amounted to 82.5.

Turning to `CC(C)(C)c1ccc(C[C@@H]2NC(=O)[C@@H](NC(=O)[C@@H](N)Cc3ccc(O)cc3)CSSC(C)(C)[C@@H](C(=O)O)NC2=O)cc1` (H-YC[Phe(4-tBu)][Pen]-OH; disulfide 2-4), the pKi was below 5.00 in assay [1], 5.00 at Mu-type opioid receptor [4], below 5.00 in assay [6] and 5.00 at Mu-type opioid receptor [3]. The results for the Ratio in assay [5] and in assay [2] were 270 and 15, respectively.

On to `CC1(C)SSC[C@H](NC(=O)[C@@H](N)Cc2ccc(O)cc2)C(=O)N[C@@H](Cc2cccc(O)c2)C(=O)N[C@@H]1C(=O)O` (H-YC[mTyr][Pen]-OH; disulfide 2-4), for which the pKi was below 5.00 in assay [1], 6.15 at Mu-type opioid receptor [4], below 5.00 in assay [6] and 5.47 on Mu-type opioid receptor [3]. The Ratio came out at 76.6 in assay [5] and 22.3 in assay [2].
